Data reported in ChEMBL document CHEMBL2331364, “A synthetic dolastatin 10 analogue suppresses microtubule dynamics, inhibits cell proliferation, and induces apoptotic cell death” (J Med Chem, 2013).
Calls of active or inactive are those of the source. The rule behind the calls is not given here.

How the values were obtained:
MCF7 [1] = experiment: Inhibition of microtubule (unknown origin) dynamics in GFP-tubulin transfected human MCF7 cells assessed as microtubule rescue events at 15 nM by confocal laser scanning microscopy (reference value: 10 +/- 2 events/min); assay type: cell-based
Outline: (§1)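 EGFP-tubulin-transfected MCF-7 cells grown in EMEM with 10% FBS at 37 °C in 5% CO2, exposed to 15 nM compound (DMSO vehicle) or vehicle. Individual microtubules were followed by time-lapse confocal laser scanning microscopy and life-history traces were recorded. Kinetic parameters were derived from these traces, 20 microtubules per condition. Significance was tested by one-way ANOVA.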

MCF7 [2] = experiment: Inhibition of microtubule (unknown origin) dynamics in GFP-tubulin transfected human MCF7 cells assessed as microtubule growth time at 15 nM by confocal laser scanning microscopy (reference value: 37 +/- 6 %); assay type: cell-based; parameters: scale not given: the % may be the effect or the level left; outline: as §1
HeLa [3] = experiment: Induction of mitotic microtubule depolymerization in human HeLa cells at 30 nM after 24 hrs by Hoechst 33258 dye-based fluorescence microscopy; assay type: cell-based
HeLa [4] = experiment: Cell cycle arrest in human HeLa cells assessed as accumulation at G2/M phase at 30 nM after 24 hrs by propidium iodide staining-based flow cytometry (reference value: 4%); assay type: functional
Tubulin = experiment: (§2) Binding affinity to tubulin (unknown origin) after 15 mins by fluorescence spectrophotometry; assay type: protein-complex assay, Homo sapiens
Outline: (§3)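 Goat brain tubulin (2 μM) was incubated with ligand (5–100 μM) in 25 mM Pipes pH 6.8 for 15 min at 25 °C, read with excitation 295 nm and emission 336 nm in a 0.3 cm cell. No inner-filter correction was applied. ΔF was fitted to a quadratic binding equation to give Kd. Value is the average of five independent experiments.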

Tubulin (Homo sapiens) = Tubulin (Homo sapiens) (UniProt P68371+Q9H4B7+P0DPH7+P68366+Q13509+Q71U36+P04350+Q3ZCM7+P07437+P68363+Q9BQE3+Q6PEY2+Q13885+Q9BVA1+Q9BUF5); experiment: as §2; assay type: protein-complex assay; outline: as §3
MCF7 [5] = experiment: Inhibition of microtubule (unknown origin) dynamics in GFP-tubulin transfected human MCF7 cells assessed as decrease in microtubule dynamicity at 15 nM by confocal laser scanning microscopy relative to control; assay type: cell-based
Outline: (§4)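 EGFP-tubulin transfected MCF-7 cells were treated with vehicle or 15 nM, and individual microtubules were tracked by confocal laser scanning microscopy, 20 microtubules per condition. Life-history parameters were derived as previously described. Significance was tested by one-way ANOVA.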

MCF7 [6] = experiment: Inhibition of microtubule (unknown origin) dynamics in GFP-tubulin transfected human MCF7 cells assessed as microtubule shortening rate at 15 nM by confocal laser scanning microscopy (reference value: 16.4 +/- 5 um/min); assay type: cell-based; outline: as §1
HeLa [7] = experiment: Induction of apoptosis in human HeLa cells assessed as caspase-3 activation at 30 nM after 24 hrs by Western blot analysis; assay type: functional, cell-based
Outline: (§5)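 HeLa cells were treated with vehicle or 30 nM for 24 h and washed twice in PBS. Lysates were Western blotted with antibodies to JNK1, phospho-JNK, procaspase-3 and PARP.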

HeLa [8] = experiment: Induction of apoptosis in human HeLa cells assessed as genomic DNA fragmentation at 7 to 30 nM after 40 hrs by ethidium bromide staining-based electrophoresis; assay type: functional, cell-based
MCF7 [9] = experiment: Inhibition of microtubule (unknown origin) dynamics in GFP-tubulin transfected human MCF7 cells assessed as decrease in microtubule growth rate at 15 nM by confocal laser scanning microscopy relative to control; assay type: cell-based; outline: as §4
Homo sapiens [10] = organism: Homo sapiens; experiment: Inhibition of microtubule (unknown origin) GTPase activity using GTP as substrate assessed as reduction of inorganic phosphate release at 10 uM incubated for 10 mins prior to substrate addition measured after 10 mins by ammonium molybdate malachite green assay relative to control
Outline: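 GTP (1 mM) was added and the mixture polymerized at 37 °C for 10 min. Reactions were stopped with perchloric acid, and released phosphate was measured by ammonium molybdate–malachite green.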

HeLa [11] = experiment: Antiproliferative activity against human HeLa cells assessed as median dose after 24 hrs; assay type: functional
Outline: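 HeLa cells treated for 24 h with each agent alone and in combinations. The median dose (Dm) was taken from the median dose plot, and combination index was computed as CI = (D)1/(Dx)1 + (D)2/(Dx)2.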

HeLa [12] = experiment: Induction of apoptosis in human HeLa cells assessed as activated JNK1 level at 30 nM after 24 hrs by Western blot analysis relative to control; assay type: functional, cell-based; outline: as §5
Homo sapiens [13] = organism: Homo sapiens; experiment: Inhibition of microtubule (unknown origin) assembly at 1 uM incubated for 15 mins prior to GTP addition measured for 30 mins by 90 degree light scattering-based fluorescence spectrophotometric method
Outline: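 MAP-rich tubulin (1 mg/mL) was preincubated with 1, 3, 5 or 10 μM in PEM buffer (25 mM Pipes pH 6.8, 3 mM MgCl2, 1 mM EGTA) for 15 min on ice. GTP (1 mM) was then added and assembly monitored by 90° light scattering at 400 nm for 30 min at 37 °C.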

MCF7 [14] = experiment: Inhibition of microtubule (unknown origin) dynamics in GFP-tubulin transfected human MCF7 cells assessed as microtubule growth time at 15 nM by confocal laser scanning microscopy (reference value: 0.9 +/- 0.1 min); assay type: cell-based; outline: as §1
MCF7 [15] = experiment: Inhibition of microtubule (unknown origin) dynamics in GFP-tubulin transfected human MCF7 cells assessed as decrease in microtubule catastrophe frequency at 15 nM by confocal laser scanning microscopy relative to control; assay type: cell-based; outline: as §4
HeLa [16] = experiment: Inhibition of microtubule-kinetochore tension in human HeLa cells assessed as BubR1 accumulation at kinetochoric region at 15 to 45 nM after 24 hrs by Hoechst 33258 dye-based Hec1 staining assay; assay type: cell-based
HeLa [17] = experiment: Inhibition of microtubule-kinetochore attachment in human HeLa cells assessed as Mad2 accumulation at kinetochoric region at 15 to 45 nM after 24 hrs by Hoechst 33258 dye-based Hec1 staining assay; assay type: cell-based
MCF7 [18] = experiment: Inhibition of microtubule (unknown origin) dynamics in GFP-tubulin transfected human MCF7 cells assessed as increase in microtubule rescue frequency at 15 nM by confocal laser scanning microscopy relative to control; assay type: cell-based; outline: as §1

`CC[C@H](C)[C@@H]([C@@H](CC(=O)NC[C@H]1O[C@H](C(=O)NCCc2ccccc2)[C@@H](OC)[C@@H]1OC)OC)N(C)C(=O)[C@@H](NC(=O)[C@@H](NC)C(C)C)C(C)C` was tested, and the Activity (MCF7 [1]) was 12 min⁻¹, the Activity (MCF7 [2]) was 21% and the Activity (HeLa [3]) was “Active”. The Activity (HeLa [4]) was 9%, the Kd (Tubulin) was 29.4 µM and the Activity (Tubulin (Homo sapiens)) was “Dose-dependent effect”. The inhibition (MCF7 [5]) was 50%, the Activity (MCF7 [6]) was 12 um/min and the Activity (HeLa [7]) was “Active”. For the same compound, the Activity (HeLa [8]) was “Active”, the inhibition (MCF7 [9]) was 27% and the inhibition (Homo sapiens [10]) was 50%. The Activity (HeLa [11]) was 8.9 nM, the Activity (HeLa [12]) was “Active” and the inhibition (Homo sapiens [13]) was 13%. For the same compound, the TIME (MCF7 [14]) was 0.00833 h, the inhibition (MCF7 [15]) was 32% and the Activity (HeLa [16]) was “Active”. The Activity (HeLa [17]) was “Active” and the inhibition (MCF7 [18]) was 40%.
